ChEMBL document CHEMBL2440036, “3-[2-(Aminomethyl)-5-[(pyridin-4-yl)carbamoyl]phenyl] benzoates as soft ROCK inhibitors” (Bioorg Med Chem Lett, 2013)
The source made the active and inactive calls. No cut-off for these calls is given here.

How the values were obtained:
[1] = target: Rho-associated protein kinase 2 (Homo sapiens, UniProt O75116); experiment: Inhibition of ROCK2 (unknown origin) using long S6 kinase peptide as substrate by radiometric assay
[2] = Half life in human plasma by LC-MS/MS analysis; format: ADME, cell-free
[3] = Stability of the compound in PBS buffer at pH 7.4; format: physicochemical
[4] = Drug degradation in human plasma after 60 mins by LC-MS/MS analysis; format: ADME, cell-free; conditions: read-out: Drug degradation
[5] = Inhibition of ROCK in rat A7r5 cells assessed as inhibition of MLC phosphorylation by direct ELISA; format: cell-based
[6] = Apparent permeability of the compound at 10 uM after 5 hrs by PAMPA; format: ADME
[7] = Drug degradation in cornea of New Zealand white rabbit assessed as specific hydrolytic activity at 20 uM after 4 hrs by LC-MS/MS analysis; format: ADME, tissue-based, Oryctolagus cuniculus
In short: (§1)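 Test compound was incubated with ocular tissues from ocular normotensive New Zealand White rabbits, and its degradation rate was followed. Specific hydrolytic activity (pmol min-1 mg-1) was calculated by normalizing the degradation rate to tissue weight. Aqueous humor half-life refers to undiluted aqueous humor.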

[8] = Drug degradation in sclera of New Zealand white rabbit assessed as specific hydrolytic activity at 20 uM after 4 hrs by LC-MS/MS analysis; format: ADME, tissue-based, Oryctolagus cuniculus; in short: as §1
[9] = Drug degradation in vitreous humor of New Zealand white rabbit assessed as specific hydrolytic activity at 20 uM after 4 hrs by LC-MS/MS analysis; format: ADME, tissue-based, Oryctolagus cuniculus; in short: as §1
[10] = Drug degradation in conjunctiva of New Zealand white rabbit assessed as specific hydrolytic activity at 20 uM after 4 hrs by LC-MS/MS analysis; format: ADME, tissue-based, Oryctolagus cuniculus; in short: as §1
[11] = Half life in aqueous humor of New Zealand white rabbit assessed as specific hydrolytic activity at 20 uM by LC-MS/MS analysis; format: ADME, tissue-based, Oryctolagus cuniculus, Aqueous humor of eyeball; in short: as §1
[12] = tested on: Oryctolagus cuniculus; experiment: Reduction of IOP in New Zealand white rabbit eye administered topically after 3 hrs relative to baseline; format: functional; parameters: scale not given: the % may be the effect or the level left
[13] = organism: Oryctolagus cuniculus; experiment: Toxicity in New Zealand white rabbit assessed as hyperemia; format: organism-based; conditions: in vivo
[14] = Drug degradation in aqueous humor of New Zealand white rabbit assessed as specific hydrolytic activity at 20 uM after 4 hrs by LC-MS/MS analysis; format: ADME, tissue-based, Oryctolagus cuniculus, Aqueous humor of eyeball; in short: as §1
[15] = tested on: Oryctolagus cuniculus; experiment: Reduction of IOP in New Zealand white rabbit eye administered topically after 6 hrs relative to vehicle-treated control; format: functional

Rho-associated protein kinase 2, sequence (O75116 whole entry): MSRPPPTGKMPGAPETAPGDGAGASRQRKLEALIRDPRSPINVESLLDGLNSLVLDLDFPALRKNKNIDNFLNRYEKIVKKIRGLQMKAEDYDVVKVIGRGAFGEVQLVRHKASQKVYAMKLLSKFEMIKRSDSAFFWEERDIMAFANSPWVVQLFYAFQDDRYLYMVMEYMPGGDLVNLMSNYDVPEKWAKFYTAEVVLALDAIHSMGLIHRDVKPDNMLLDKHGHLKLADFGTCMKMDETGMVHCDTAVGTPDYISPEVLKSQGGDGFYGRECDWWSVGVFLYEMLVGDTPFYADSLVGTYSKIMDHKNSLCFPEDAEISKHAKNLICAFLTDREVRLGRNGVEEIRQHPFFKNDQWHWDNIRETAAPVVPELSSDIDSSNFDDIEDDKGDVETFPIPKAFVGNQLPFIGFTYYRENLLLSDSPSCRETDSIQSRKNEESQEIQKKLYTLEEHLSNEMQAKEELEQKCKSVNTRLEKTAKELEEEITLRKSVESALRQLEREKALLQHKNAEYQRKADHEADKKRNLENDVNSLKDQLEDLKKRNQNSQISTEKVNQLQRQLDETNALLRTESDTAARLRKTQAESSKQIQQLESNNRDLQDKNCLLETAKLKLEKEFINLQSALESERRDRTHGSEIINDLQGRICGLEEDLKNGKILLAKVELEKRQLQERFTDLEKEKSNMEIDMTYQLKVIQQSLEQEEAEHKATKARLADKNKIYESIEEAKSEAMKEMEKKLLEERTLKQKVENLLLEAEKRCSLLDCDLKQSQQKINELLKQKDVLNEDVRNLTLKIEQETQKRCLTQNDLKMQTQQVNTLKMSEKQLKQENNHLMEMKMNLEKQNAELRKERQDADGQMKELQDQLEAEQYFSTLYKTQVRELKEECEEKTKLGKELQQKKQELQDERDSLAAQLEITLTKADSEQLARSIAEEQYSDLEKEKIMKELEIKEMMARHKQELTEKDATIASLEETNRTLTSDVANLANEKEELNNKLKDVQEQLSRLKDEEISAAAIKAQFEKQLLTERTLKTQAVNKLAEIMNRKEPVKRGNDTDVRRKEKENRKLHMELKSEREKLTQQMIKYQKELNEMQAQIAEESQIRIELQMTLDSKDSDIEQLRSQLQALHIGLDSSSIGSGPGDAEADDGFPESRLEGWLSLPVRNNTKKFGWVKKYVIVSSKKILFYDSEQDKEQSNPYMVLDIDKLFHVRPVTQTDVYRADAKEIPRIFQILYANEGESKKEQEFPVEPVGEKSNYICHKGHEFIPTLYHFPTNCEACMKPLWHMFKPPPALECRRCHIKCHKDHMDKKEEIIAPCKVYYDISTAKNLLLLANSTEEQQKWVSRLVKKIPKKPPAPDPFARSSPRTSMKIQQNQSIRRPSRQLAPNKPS

| SMILES | IC50 [1] | half-life [2] | Stability [3] | EC50 [5] | further results |
| --- | --- | --- | --- | --- | --- |
| CCCOC(=O)c1cccc(-c2cc(C(=O)Nc3ccncc3F)ccc2CN)c1 | 5.1 nM | 19 min | Stable |  |  |
| CCCCCOC(=O)c1cccc(-c2cc(C(=O)Nc3ccncc3)ccc2CN)c1 | 4.9 nM | 58 min | Stable |  |  |
| NCc1ccc(C(=O)Nc2ccncc2F)cc1-c1cccc(C(=O)O)c1 | 55 nM | > 120 min |  | > 1000 nM | metabolised at 1 h [4]: < 5%; Papp at 5 h, 10 µM [6]: < 0.01 ×10⁻⁶ cm/s |
| NCc1ccc(C(=O)Nc2ccncc2)cc1-c1cccc(C(=O)OCc2ccccc2)c1 | 45 nM | 64 min | Stable |  |  |
| CCCCOC(=O)c1cccc(-c2cc(C(=O)Nc3ccncc3)ccc2CN)c1 | 5.5 nM | 22 min | Stable |  |  |
| NCc1ccc(C(=O)Nc2ccncc2F)cc1-c1cccc(C(=O)OC2CCCOC2)c1 (stereo not given) | 8.7 nM | 18 min | Stable |  |  |
| NCc1ccc(C(=O)Nc2ccncc2F)cc1-c1cccc(C(=O)Oc2ccccc2)c1 | 6.2 nM | 7 min | Stable |  |  |
| COC(=O)c1cccc(-c2cc(C(=O)Nc3ccncc3)ccc2CN)c1 | 2.9 nM | 91 min | Stable | 8 nM |  |
| CCCCCCOC(=O)c1cccc(-c2cc(C(=O)Nc3ccncc3)ccc2CN)c1 | 22 nM | 50 min | Stable |  |  |
| COC(=O)c1cccc(-c2cc(C(=O)Nc3ccncc3F)ccc2CN)c1 | 7.8 nM | 65 min | Stable | 130 nM |  |
| NCc1ccc(C(=O)Nc2ccncc2)cc1-c1cccc(C(=O)OCC2CCCC2)c1 | 5 nM | 31 min | Stable | 70 nM |  |
| NCc1ccc(C(=O)Nc2ccncc2F)cc1-c1cccc(C(=O)OCC2CCCC2)c1 | 13 nM | 17 min | Stable | 52 nM |  |
| NCc1ccc(C(=O)Nc2ccncc2F)cc1-c1cccc(C(=O)OCC2CC2)c1 | 2.7 nM | 18 min | Stable |  |  |
| NCc1ccc(C(=O)Nc2ccncc2F)cc1-c1cccc(C(=O)OCC2CCCO2)c1 (stereo not given) | 2.5 nM | < 5 min | Stable | 16 nM | Drug degradation [7]: 2.71 pmol/min/mg; Drug degradation [8]: 1 pmol/min/mg; Drug degradation [9]: 0.22 pmol/min/mg; Drug degradation [10]: 1.52 pmol/min/mg; half-life at 20 µM [11]: 116 min; Activity [12]: 28.7%; Activity [13]: Non-toxic; Drug degradation [14]: 0.12 pmol/min/mg; Activity [15]: Active; Activity ([15]; record 2): 0.5% |
| NCc1ccc(C(=O)Nc2ccncc2F)cc1-c1cccc(C(=O)OCC2CCC2)c1 | 4.3 nM | 13 min | Stable |  |  |
| NCc1ccc(C(=O)Nc2ccncc2)cc1-c1cccc(C(=O)OCC2CCCCC2)c1 | 48 nM | 99 min | Stable |  |  |
| NCc1ccc(C(=O)Nc2ccncc2F)cc1-c1cccc(C(=O)OCC2CCCCO2)c1 (stereo not given) | 12 nM | 7 min | Stable |  |  |
| COCCOC(=O)c1cccc(-c2cc(C(=O)Nc3ccncc3)ccc2CN)c1 | 3.6 nM | 12 min | Stable | 170 nM |  |
| NCc1ccc(C(=O)Nc2ccncc2F)cc1-c1cccc(C(=O)OCCO)c1 | 1.4 nM | 81 min | Stable |  |  |
| CCCOC(=O)c1cccc(-c2cc(C(=O)Nc3ccncc3)ccc2CN)c1 | 1.4 nM | 18 min | Stable | 9.1 nM |  |
| C[C@@H](N)[C@H]1CC[C@H](C(=O)Nc2ccncc2)CC1 [Y-27632] |  | > 120 min |  | 200 nM | metabolised at 1 h [4]: < 5% |
| NCc1ccc(C(=O)Nc2ccncc2)cc1-c1cccc(C(=O)O)c1 | 167 nM | > 120 min |  | > 1000 nM | metabolised at 1 h [4]: < 5%; Papp at 5 h, 10 µM [6]: < 0.01 ×10⁻⁶ cm/s |
| COC(=O)c1ccc(-c2cc(C(=O)Nc3ccncc3)ccc2CN)cc1 | 102 nM |  |  |  |  |
| CC(C)OCCOC(=O)c1cccc(-c2cc(C(=O)Nc3ccncc3F)ccc2CN)c1 | 37 nM | 6 min | Stable |  |  |
| COCCCOC(=O)c1cccc(-c2cc(C(=O)Nc3ccncc3)ccc2CN)c1 | 1.5 nM | 26 min | Stable | 28 nM |  |
| CC(N)c1ccc(C(=O)Nc2ccncc2)cc1-c1ccc(F)cc1 (stereo not given) | 1.2 nM | > 120 min |  | 6.1 nM | metabolised at 1 h [4]: < 5% |
| NCc1ccc(C(=O)Nc2ccncc2)cc1-c1cccc(C(=O)OC2CCCCC2)c1 | 20 nM | > 120 min | Unstable |  |  |
| CCOC(=O)c1cccc(-c2cc(C(=O)Nc3ccncc3)ccc2CN)c1 | < 1 nM | 41 min | Stable |  |  |
